In brackets after ≈: the same amount, converted by molar mass.

The values that follow come from ChEMBL document CHEMBL1143151, “Design, synthesis and antimalarial activity of benzene and isoquinoline sulfonamide derivatives” (2008).

The test system of the experiment is Plasmodium falciparum. The experiment in a line: Antimalarial activity against Plasmodium falciparum NF54 after 36-40 hrs. Type of experiment: functional. The procedure, abridged: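 P. falciparum NF-54 kept in RPMI-1640 with 25 mM Hepes, 1% D-glucose, 0.23% sodium bicarbonate, 10% heat-inactivated human serum; D-sorbitol (5%) synchronized to ring stage. ~1% ring parasitaemia, 3% haematocrit; compound […] µg/mL, duplicate wells, 37 °C candle jar, 36–40 h. Giemsa smears scored microscopically; MIC = concentration blocking full maturation to schizonts. Pyrimethamine reference.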
Usually MIC stands for the lowest concentration found to suppress growth. Molecule `O=S(=O)(c1ccccc1)N1CCN(CCO)CC1` showed a minimal inhibitory concentration (MIC) of 10 µg/mL (≈ 37 µM).

Consider `O=[N+]([O-])c1ccc(S(=O)(=O)N2CCN(c3ccccn3)CC2)cc1`, for which the lowest concentration to inhibit growth (MIC) was 10 µg/mL (≈ 28.7 µM).

`O=S(=O)(c1ccccc1)N1CCN(c2ccc(Cl)cc2)CC1` displayed a minimum inhibitory concentration (MIC) of 10 µg/mL (≈ 29.7 µM).

In turn, `Cc1ccc(S(=O)(=O)NCCCN2CCOCC2)cc1` came in with an MIC of 10 µg/mL (≈ 33.5 µM).

`CN(CC(O)CNCCc1ccc(O)cc1)S(=O)(=O)c1cccc2cnccc12` (centres undefined) had a minimal inhibitory concentration (MIC) of 50 µg/mL (≈ 120 µM). This MIC is about 5-fold higher than that of the molecule before.

`O=[N+]([O-])c1ccc(S(=O)(=O)N2CCN(Cc3ccccc3)CC2)cc1` returned an MIC of 10 µg/mL (≈ 27.7 µM).

In turn, `CN(CC(O)CNCCc1c[nH]c2ccccc12)S(=O)(=O)c1cccc2cnccc12` (centres undefined) showed an MIC of 10 µg/mL (≈ 22.8 µM).

Consider `Cc1ccc(S(=O)(=O)N2CCN(c3ccc(Cl)cc3)CC2)cc1`, for which the minimal inhibitory concentration (MIC) was 10 µg/mL (≈ 28.5 µM).

`O=[N+]([O-])c1ccc(S(=O)(=O)N2CCN(CCO)CC2)cc1` showed an MIC of 10 µg/mL (≈ 31.7 µM).

Consider `CN(CC(O)CNCc1ccc(Cl)cc1Cl)S(=O)(=O)c1cccc2cnccc12` (centres undefined), for which the lowest concentration to inhibit growth (MIC) was 2 µg/mL (≈ 4.4 µM).

In turn, `COc1ccc(CCNS(=O)(=O)c2ccc([N+](=O)[O-])cc2)cc1OC` displayed an MIC of 10 µg/mL (≈ 27.3 µM).

In turn, `CCc1nc(N)nc(N)c1-c1ccc(Cl)cc1` [PYRIMETHAMINE] yielded an MIC of 10 µg/mL (≈ 40.2 µM).

On to `O=S(=O)(c1ccccc1)N1CCN(c2ccccn2)CC1`, for which the MIC turned out to be 10 µg/mL (≈ 33 µM).

The molecule `NCCN1CCN(S(=O)(=O)c2cccc3cnccc23)CC1` returned an MIC of 10 µg/mL (≈ 31.2 µM).

Molecule `CN(CC(O)CNCc1ccc(Cl)c(Cl)c1)S(=O)(=O)c1cccc2cnccc12` (centres undefined) registered an MIC of 2 µg/mL (≈ 4.4 µM).

Take `CN1CCN(S(=O)(=O)c2ccccc2)CC1`: the minimum inhibitory concentration (MIC) was found to be 10 µg/mL (≈ 41.6 µM).

Turning to `Cc1ccc(S(=O)(=O)N2CCN(Cc3ccccc3)CC2)cc1`, the minimal inhibitory concentration (MIC) turned out to be 10 µg/mL (≈ 30.3 µM).

For the molecule `Cc1ccc(S(=O)(=O)N2CCN(C)CC2)cc1`, the MIC is 10 µg/mL (≈ 39.3 µM).

On to `O=[N+]([O-])c1ccc(S(=O)(=O)NCCCN2CCOCC2)cc1`, for which it took 10 µg/mL (≈ 30.4 µM) to inhibit growth (MIC).

Molecule `CN(CC(O)CNCc1ccc(Cl)cc1)S(=O)(=O)c1cccc2cnccc12` (centres undefined) came in with a minimum inhibitory concentration (MIC) of 10 µg/mL (≈ 23.8 µM).

As for `COc1ccc(CCNS(=O)(=O)c2ccc(C)cc2)cc1OC`, the MIC stood at 10 µg/mL (≈ 29.8 µM).

Consider `O=[N+]([O-])c1ccc(S(=O)(=O)N2CCN(c3cccc(Cl)c3)CC2)cc1`, for which the minimum inhibitory concentration (MIC) was found to be 10 µg/mL (≈ 26.2 µM).

For `CN(CC(O)CNCc1ccco1)S(=O)(=O)c1cccc2cnccc12` (centres undefined), the MIC was found to be 10 µg/mL (≈ 26.6 µM).

In turn, `Cc1ccc(S(=O)(=O)N2CCN(CCO)CC2)cc1` yielded a minimum inhibitory concentration (MIC) of 10 µg/mL (≈ 35.2 µM).

`COc1ccc(CCNS(=O)(=O)c2ccccc2)cc1OC` registered an MIC of 10 µg/mL (≈ 31.1 µM).

The molecule `O=S(=O)(NCCCN1CCOCC1)c1ccccc1` yielded a minimum inhibitory concentration (MIC) of 10 µg/mL (≈ 35.2 µM).

`COc1ccc(CCNCC(O)CN(C)S(=O)(=O)c2cccc3cnccc23)cc1` (centres undefined) yielded a minimal inhibitory concentration (MIC) of 10 µg/mL (≈ 23.3 µM).

The molecule `Cc1ccc(S(=O)(=O)NCCCn2ccnc2)cc1` returned an MIC of 10 µg/mL (≈ 35.8 µM).

The molecule `CN1CCN(S(=O)(=O)c2ccc([N+](=O)[O-])cc2)CC1` gave an MIC of 10 µg/mL (≈ 35 µM).

The molecule `CN(CC(O)CNCCCn1ccnc1)S(=O)(=O)c1cccc2cnccc12` (centres undefined) came in with a minimal inhibitory concentration (MIC) of 50 µg/mL (≈ 124 µM). Compared with the last molecule, the MIC is about 5-fold higher.

With `CN(CC(O)CNCc1ccccc1Cl)S(=O)(=O)c1cccc2cnccc12` (centres undefined), the MIC was 10 µg/mL (≈ 23.8 µM).

As to `COc1ccc(CCNCC(O)CN(C)S(=O)(=O)c2cccc3cnccc23)cc1OC` (centres undefined), the MIC came out at 10 µg/mL (≈ 21.8 µM).

The molecule `CN(CC(O)CNCc1ccccc1)S(=O)(=O)c1cccc2cnccc12` (centres undefined) had a minimum inhibitory concentration (MIC) of 10 µg/mL (≈ 25.9 µM).

Consider `O=S(=O)(c1cccc2cnccc12)N1CCN(CCO)CC1`, for which the MIC was determined as 50 µg/mL (≈ 156 µM).
